DENV2 CPE rescue – protects cells from dengue virus 2 cytopathic effect; DENV2-infected cells, cytopathic effect rescue, plate reader; CPE inhibition, % at 9.99 µM; 350,000 tested, 1.7% active; AID 651640; in the data active = CPE inhibition above about 20%, passing the limit was not always enough; inconclusive = no clear call, values can overlap the other calls; tested in BHK-21 cells;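 also: 0% = median of neutral control wells and 100% = median of positive control wells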
Xi reactivation – X-chromosome reactivation activator. AID 743238. 360,000 tested, 0.055% active. XiGFP mouse fibroblasts, % GFP-positive cells imaging, 3 d; cells co-treated with 5-aza-dC sensitizer; scaled so ellipticine positive control = 100%. activation, % at 7.58 µM;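 active = mean normalized replicate activation at least 10% and every replicate at or above 10%; inconclusive = only one of the two criteria met; inactive = mean below 10% and not all replicates reach 10%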;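 also: 0% = median of on-plate neutral control wells and 100% = ellipticine 6 µM median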
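Assay system – SV40-immortalized XiGFP fibroblast cells, line 68-5-11 · Buffer or medium – DMEM supplemented with 5-aza-dC as sensitizing agent · Dosing – one concentration, pinned · Benchmarks – positive control ellipticine, 6 µM final · Times – 3 days compound exposure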
S100A4 MyoIIA – inhibitors of human S100A4 binding to myosin IIA peptide | P26447 | S100A4/TAMRA-MyoIIA peptide fluorescence polarization | inhibition, % at 10.7 µM | 360,000 tested, 0.14% active | AID 652163;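 active = mean inhibition of at least 70% across replicates, with every replicate also reaching that level; inconclusive = mean inhibition reaches 70% but some replicates fall short; inactive = mean inhibition below 70%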
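Assay system: human S100A4 monomer with TAMRA-labelled myosin IIA peptide / Buffer or medium: Calcium-containing HEPES buffer, pH 7.2 / Reagent: TAMRA-labelled myosin IIA heavy-chain peptide probe, 5 nM / Compound: one dose per compound / Timing: polarization read 5 min after assay mix addition, stable 5–60 min / Benchmarks: neutral control DMSO, positive control TFP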
E-selectin induc – E-selectin induction on HUVECs; HUVEC E-selectin immunofluorescence imaging; normalized: neutral wells 0, TNF-alpha wells 100; activation, % at 7.58 µM; 260,000 tested, 0.37% active; P16581; AID 686992;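 active = mean E-selectin-positive cell signal at least 10% of the positive control, reached in at least 60% of replicates, without over 20% cell loss; inconclusive = no rule given, readout overlaps actives, possibly toxicity-flagged; inactive = the rest, including those meeting only one limit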
Target sequence (P16581 whole entry, looked up): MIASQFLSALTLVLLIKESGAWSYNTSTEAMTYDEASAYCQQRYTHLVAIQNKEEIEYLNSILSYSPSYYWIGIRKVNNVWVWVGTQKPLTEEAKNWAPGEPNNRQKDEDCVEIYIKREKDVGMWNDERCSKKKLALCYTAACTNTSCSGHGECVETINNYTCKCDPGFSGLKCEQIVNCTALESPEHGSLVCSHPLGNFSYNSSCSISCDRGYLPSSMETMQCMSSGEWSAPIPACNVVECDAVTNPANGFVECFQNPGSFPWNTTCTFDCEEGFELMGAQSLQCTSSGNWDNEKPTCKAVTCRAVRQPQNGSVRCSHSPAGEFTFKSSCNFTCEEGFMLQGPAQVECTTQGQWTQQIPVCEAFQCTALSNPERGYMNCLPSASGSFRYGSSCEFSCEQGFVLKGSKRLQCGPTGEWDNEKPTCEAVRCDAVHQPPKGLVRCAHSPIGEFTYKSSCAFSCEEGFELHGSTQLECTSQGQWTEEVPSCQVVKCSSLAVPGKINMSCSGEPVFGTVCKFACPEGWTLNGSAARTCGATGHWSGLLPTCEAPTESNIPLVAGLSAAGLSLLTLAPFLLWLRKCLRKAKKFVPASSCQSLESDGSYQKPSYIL
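System: HUVEC, human umbilical vein endothelial cells; quantity: 3,000 cells/well; buffer or medium: EGM-2 medium, gelatin-coated wells; dosing: single-point compound dose; detection: immunofluorescence imaging; evaluation: % PE-positive cells; benchmarks: TNF-alpha, DMSO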
* hit, by the source's call; u = inconclusive; x = no result given; ! = not active in a repeat. Sampled rows, rich in hits. Any-hit rate of the full collection: about 2%.

SMILES	DENV2 CPE rescue	Xi reactivation	S100A4 MyoIIA	E-selectin induc
CC(C)C[C@@H](COc1ccccc1)N1CCN(Cc2ccccc2)CCC1=O	28*	0	0	0
CCNC(=O)[C@@H]1[C@@H](CO)[C@@H]2Cn3c(ccc(C4=CCCCC4)c3=O)[C@@H]2N1CC1CC1	3	0	7	0
NC(=O)CC(NC(=O)Cc1ccc(Cl)cc1)c1ccc(NC2CCN(Cc3ccccc3)CC2)c([N+](=O)[O-])c1 (stereo not drawn)	61*	0	1	1
O=C(C[C@@H]1CC[C@@H](NC(=O)Cc2cccnc2)[C@H](CO)O1)Nc1ccc(-c2ccccc2)cc1	u	0	127*	1
c1ccc2c(c1)CCc1ccccc1C2=C1CCNCC1	-2	0	1	0
O=C(O)CCCCCNS(=O)(=O)c1ccc2c3c(cccc13)C(=O)N2	-5	0	-7	x
C[C@@H]1CN([C@H](C)CO)S(=O)(=O)c2ccc(C#Cc3ccccc3)cc2O[C@H]1CN(C)C(=O)CN(C)C	24*	0	0	0
O=C(C[C@@H]1CC[C@@H]2[C@H](COC[C@H](O)CN2C(=O)Nc2ccc(Cl)c(Cl)c2)O1)NCc1ccc(Cl)c(Cl)c1	44*	0	-13	0
CCOc1ccc2nc(NC(=O)CN3CCOCC3)sc2c1	-7	0	-3	2
O=C(CCN1CCCCC1)N[C@H]1CC[C@H](CCNS(=O)(=O)c2ccc(Cl)cc2)O[C@H]1CO	6	0	2	-2
OC(c1cc(F)cc(Cl)c1)c1ncc(-c2ccc(Cl)cc2)[nH]1 (stereo not drawn)	-9	0	-8	0
C[C@@H]1CCCCO[C@H](CN(C)C(=O)CCCN(C)C)[C@@H](C)CN([C@H](C)CO)C(=O)c2cc(NC(=O)CCCN(C)C)ccc2O1	20*	0	1	x
C[C@@H]1CN([C@@H](C)CO)C(=O)c2cc(NC(=O)Cc3ccccc3)ccc2O[C@H]1CN(C)C(=O)NC1CCCCC1	-5	-1	14	-5
CCN(Cc1ccccc1)S(=O)(=O)c1ccc(OC)c2ncccc12	-3	0	3	u
COc1ccc(S(=O)(=O)Nc2ccc3c(c2)C(=O)N([C@H](C)CO)C[C@H](C)[C@@H](CN(C)Cc2ccc(Cl)c(Cl)c2)O3)cc1	-2	0	-6	-1
CO[C@@H]1CN(C)C(=O)c2ccc(NC(=O)c3cccc(F)c3)cc2OC[C@H](C)NC[C@@H]1C	24*	0	22	1
COc1cccc(C(=O)Nc2ccc3c(c2)OC[C@H](C)NC[C@H](C)[C@@H](OC)CN(C)C3=O)c1	25*	0	-3	0
COc1ccc(-c2sc3cc4c(cc3c2C#Cc2cncn2C)OCO4)cc1	34*	0	-1	0
O=C(OCc1cn([C@H]2C[C@H](c3ccccc3)N(CC3CCCCC3)C[C@@H]2O)nn1)c1ccccc1	-4	0	0	5
CCCC#Cc1ccc2c(c1)O[C@@H](CN(C)S(=O)(=O)c1cccc(OC)c1)[C@@H](C)CN([C@@H](C)CO)S2(=O)=O	12	0	29	98*
COC(=O)c1ccc(C23CC4(C2)[C@H](CN(Cc2ccc(-c5ccccc5)cc2)[C@@H]4c2ccccc2)C3c2ccc(C(F)(F)F)cc2)cc1 (stereo partly drawn)	-11	0	-4	0
CCNC(=O)C[C@H]1CC[C@@H]2[C@@H](COc3ccc(NC(=O)Nc4ccccc4C)cc3C(=O)N2C)O1	3	0	-1	0
C[C@@H]1CN([C@H](C)CO)C(=O)c2cc(NS(=O)(=O)c3cn(C)cn3)ccc2O[C@H]1CN(C)Cc1ccc(-c2ccccc2)cc1	-1	-1	-83	0
COc1ccc(NC(=O)CSc2nc(O)cc(=O)n2-c2ccccc2OC)cc1	5	x	-6	x
COc1ccc(S(=O)(=O)N(C)C[C@@H]2Oc3c(NC(=O)CCCCCC(=O)Nc4ccccc4N)cccc3C(=O)N([C@@H](C)CO)C[C@H]2C)cc1	8	0	0	0
SMILES	DENV2 CPE rescue	Xi reactivation	S100A4 MyoIIA	E-selectin induc
COc1cccc(NC(=O)CN(C)C(=O)CC2CC3CCC2C3)c1 (stereo not drawn)	2	0	-3	x
O=c1oc(CCO)cc2ccc(C#Cc3ccsc3)cc12	16	0	-3	0
Cc1cc(C)c2nc(SC(C)C(=O)NCC(=O)Nc3ccc(F)c(F)c3F)cc(C)c2c1 (stereo not drawn)	28*	0	-10	x
CCCC(NC(=O)C(C)Sc1nnnn1C1CC1)c1ccccc1 (stereo not drawn)	90*	0	u	-2
C/C(=N\N=C(/N)SC1CC(=O)N(c2cccc(Cl)c2)C1=O)c1cccs1 (stereo not drawn)	5	x	-4	x
C[C@H]1CN([C@@H](C)CO)C(=O)c2cc(NC(=O)Cn3cnnn3)ccc2O[C@@H]1CN(C)Cc1ccc(Oc2ccccc2)cc1	-3	0	-11	48*
COC(=O)C1=C(C)N(Cc2cccc(C(F)(F)F)c2)C(=NCC2CC2)NC1c1ccc(F)cc1 (stereo not drawn)	61*	0	-5	0
C[C@@H]1CN([C@H](C)CO)C(=O)c2cc(NC(=O)Nc3cccc4ccccc34)ccc2O[C@@H]1CN(C)C(=O)Nc1ccc(F)cc1	25*	0	-9	0
Cc1cccc(CN2CCN(C(=O)c3cccc4ccccc34)CC2)c1	43*	0	2	x
C[C@@H]1CN([C@@H](C)CO)C(=O)Cc2cc(NS(=O)(=O)c3cccs3)ccc2O[C@@H]1CN(C)Cc1ccc(-c2ccccc2)cc1	44*	0	-4	0
CCN1CCN(CCNC(=O)c2cc(Cl)c(NC(=O)C3=C(C)OCCS3)cc2OC)CC1	-2	0	126*	x
Cc1ccccc1C(=O)N1CCC(C(=O)NN2C(=O)NC3(CCC(C)CC3)C2=O)CC1 (stereo not drawn)	-5	0	-4	x
COc1ccc(NC(=O)Nc2ccc3c(c2)CC(=O)N([C@@H](C)CO)C[C@@H](C)[C@H](CN(C)Cc2ccccc2)O3)cc1	-5	-1	96*	0
N#C[C@H]1[C@H](c2ccc(C#Cc3ccccc3F)cc2)[C@H](CO)N1C(=O)C1CC1	30*	0	4	-1
O=C(NCc1nc2ccccc2[nH]1)C1=C[C@H](c2coc3ccccc3c2=O)C[C@H](OCc2ccc(CO)cc2)O1	u	0	-2	0
C[C@H]1CN([C@@H](C)CO)C(=O)c2cc(C#CC3CC3)cnc2O[C@@H]1CN(C)C	69*	0	-8	0
COc1ccc(-n2c(C(C)(C)C)csc2=Nc2c(C)n(C)n(-c3ccccc3)c2=O)cc1	x	0	-3	x
CSC1=NCCN1C(=O)Cc1ccc(F)cc1	11	0	0	0
O=C([C@@H]1[C@@H](CO)[C@@H]2Cn3c(cccc3=O)[C@H]1N2CC1CCCC1)N1CCOCC1	0	0	4	0
N#Cc1cccc(-c2ccc(C3[C@H]4CNC[C@@H]3N4C(=O)Nc3ccc(F)cc3)cc2)c1 (stereo partly drawn)	23*!	0	-19	1
Cn1c(=O)c2c(nc3n2CC(O)CN3c2ccc(O)cc2)n(C)c1=O (stereo not drawn)	39*	0	2	1

Bioassay records from PubChem BioAssay.
